Screening data from PubChem BioAssay.
proKLK7 act: proKLK7 zymogen activators, primary screen, biochemical, fluorescence intensity; Kallikrein-7 (Homo sapiens), P49862; activation, % at 7 µM; 370,000 tested, 0.9% active; purified proKLK7, EDANS-DABCYL substrate fluorescence; 100% is mature enzyme control, 0% vehicle;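 active = activation above the mean of all tested compounds plus 3 SD, computed per campaign excluding outliers beyond control limits, cut at about 13% in these data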
Target sequence (P49862 whole entry, looked up): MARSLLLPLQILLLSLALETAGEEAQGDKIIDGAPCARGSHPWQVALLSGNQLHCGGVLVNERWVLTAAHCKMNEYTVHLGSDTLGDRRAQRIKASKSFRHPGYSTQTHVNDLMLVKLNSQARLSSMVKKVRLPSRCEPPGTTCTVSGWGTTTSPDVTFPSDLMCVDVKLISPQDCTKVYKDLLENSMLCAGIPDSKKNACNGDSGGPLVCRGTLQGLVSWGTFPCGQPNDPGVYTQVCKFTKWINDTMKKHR
DDE Tn7 FP inh: inhibitors of Tn7 peptide binding to fibrin DD(E), primary screen, biochemical, fluorescence polarization, human fibrin, Tn7 probe | Fibrinogen beta chain (Homo sapiens), P02675 | inhibition, % at 8.3 µM | FP displacement of FITC-Tn7 peptide from fibrin DD(E); 0% = median of compound wells per plate | 370,000 tested, 0.13% active;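 active = inhibition above the mean of compounds falling within the control limits plus 3 SD of them, cut at about 14% in these data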
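Assay system: Human clot-derived fibrin DD(E) complex | Buffer or medium: Tris/NaCl/CaCl2 buffer, pH 7.8 | Repeats: One replicate per compound | Benchmarks: Aha-Tn7 high control | Measure: % inhibition scaled between sample-field median and high-control FP | Schedule: 10 min plus 3 h, room temperature | Signal: Fluorescence polarization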
CRFBP-R2 block: antagonists of CRF-BP/CRF-R2 complex, primary screen, cell-based, HEK293, calcium dye fluorescence, uHTS; CRF-induced calcium fluorescence; inhibition, % at 11.8 µM; 350,000 tested, 0.59% active; AID 588475, 2011;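 active = inhibition of the ligand-induced calcium signal above about 50% at the single tested concentration, limit read from the data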
Tn6 DDE FP: inhibitors of Tn6 peptide binding to fibrin DD(E), primary screen, biochemical, fluorescence polarization, human fibrin, Tn6 probe; Fibrin DD(E) TRITC-Tn6 fluorescence polarization displacement; inhibition, % at 8.3 µM; 370,000 tested, 0.21% active;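 active = inhibition above a per-campaign cutoff: mean of compounds within control limits plus 3 SD, cut at about 15% in these data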
NRP1-CendR mod: modulators of CendR peptide binding to NRP-1, primary screen, biochemical, fluorescence polarization, uHTS; Neuropilin-1 (Homo sapiens), O14786; AID 602438, 2012; 360,000 tested, 0.85% active; inhibition, % at 25 µM; FAM-RPARPAR peptide binding to NRP-1;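 active = inhibition or corrected inhibition above about 18%, plus a signal ratio from 0.5 to 1.5, limit read from the data, passing the limit was not always enough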
CRFR2-BP ag: agonists of CRF-BP/CRF-R2 complex, primary screen, cell-based, HEK293, calcium dye fluorescence, uHTS; CRF-binding protein / CRF receptor 2 complex (human); calcium dye fluorescence (FLIPR); percent of saturating CRF peptide response; activation, % at 13.2 µM; 350,000 tested, 0.46% active; AID 588473, 2011;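 active = activation of at least 50%, plus an integration ratio under a set limit after plate pattern correction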
proKLK7 act conf: proKLK7 zymogen activators, confirmation, biochemical, fluorescence intensity, triplicate; shares compounds with proKLK7 act; purified proKLK7, EDANS-DABCYL substrate fluorescence; scaled: vehicle 0, mature enzyme 100; 3,200 tested, 68% active; activation, % at 7 µM;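 active = activation, as change over the incubation, above the mean of all tested compounds plus 3 SD, cut at about 13% in these data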
EDANS-DABCYL int: EDANS-DABCYL substrate optical interference, artefact control for kallikrein-7 zymogen activator project, biochemical, fluorescence intensity, high throughput. shares compounds with proKLK7 act. no enzyme, 4 h; solvent 0%, active enzyme control 100%. activation, % at 7 µM. 3,200 tested, 80% active;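 active = activation above the all-compound mean plus 3 SD, ignoring values outside control-based bounds, cut at about 4.8% in these data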;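 note: value is the 4 h activation minus the activation read at time zero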
Numbers stand for hits; n = inactive; x = not tested or not shown. In the library only some 2.9% were active in any assay of this set; here they are far more common.

SMILES	proKLK7 act	DDE Tn7 FP inh	CRFBP-R2 block	Tn6 DDE FP	NRP1-CendR mod	CRFR2-BP ag	proKLK7 act conf	EDANS-DABCYL int
CC(=O)N[C@H]1C[C@@H]2O[C@H](CO)CC[C@@H]2O[C@@H]1CCc1ccc(-c2ccc(F)cc2)cc1	n	n	x	n	x	x	x	x
Cc1cc(NS(=O)(=O)c2ccc(NC(=O)Cc3ccc(Cl)c(F)c3)cc2)no1	n	n	x	n	x	x	x	x
COc1ccc(OC)c(S(=O)(=O)n2c(CN3CCOCC3)nc3ccccc32)c1	n	n	x	n	x	x	x	x
CCOC(=O)c1c(-c2ccccc2)oc2ccc(OC(C)=O)cc12	n	n	n	n	n	n	x	x
CCOC(=O)[C@]12CCCCC/C=C\1N(Cc1ccc(OC)cc1)C(=O)[C@H]2CC(=O)NCC1CCCCC1	n	n	x	n	x	x	x	x
N#Cc1cc2c(=O)n3ccccc3nc2n(CCCN2CCOCC2)c1=O	47.7	n	n	n	n	n	43.5	40.3
CNc1nc2sc3c(c2c(=O)n1C)CC(C)(C)SC3	23.2	n	n	n	n	n	n	n
CCOC(=O)C(=NC(C)CC)NNc1ccc(Br)cc1 (stereo not drawn)	16.3	n	n	n	n	n	24.0	25.5
N#Cc1ccc(-c2ccc(OCC(=O)Nc3cccnc3)cc2)cc1	18.0	n	n	n	n	n	n	n
CCOc1cc(S(=O)(=O)n2cc(-c3ccc(F)cc3)c(N)n2)cc(OCC)c1OCC	n	n	n	n	n	n	x	x
CCOC(=O)[C@@]12CCCC3=C1N(CCC3)C(=O)[C@H]2CC(=O)N1CCCC1	n	n	x	n	x	x	x	x
COc1ccc2c(c1)CCc1cc(C(=O)O)sc1-2	56	n	n	n	n	n	59	67
Cc1ccc(C2C3=C(CC(C)(C)CC3=O)Nc3onc(C)c32)cc1 (stereo not drawn)	15	n	n	n	n	n	n	n
CCOC(=O)C[C@H]1c2ccc(C(F)(F)F)cc2S(=O)(=O)N1Cc1ccccc1	n	n	n	n	n	n	x	x
Cc1ccccc1NC(=O)NC(N)=O	n	n	n	n	n	n	x	x
Nc1ccc(-c2nc3cc(N)ccc3o2)cc1	55	n	n	n	n	n	65	75
COc1cc(/C=C2\COC/C(=C\c3ccc(O)c(OC)c3)C2=O)ccc1O	n	n	n	n	n	n	x	x
COc1ccc(NC(=O)c2sc3nc(-c4cccnc4)ccc3c2N)cc1	n	n	n	n	n	n	x	x
COc1cccc2c1C(=O)O/C2=C/c1ccc2c(c1)OCO2	16	n	x	n	n	x	n	n
O=C(CCc1ccccc1-c1ccccc1CCNC(=O)c1ccccc1)NCc1ccccc1	n	n	x	n	x	x	x	x
CCCCN1C(=O)N2Cc3ccc(C)cc3C2CS1(=O)=O (stereo not drawn)	n	n	x	n	x	x	x	x
N#Cc1cc(F)cc(OC[C@@H](O)CN2CCC(C(O)(c3ccccc3)c3ccccc3)CC2)c1	n	n	x	n	x	x	x	x
CCC1CCCCN1Cc1c(O)ccc2c(=O)c(-c3ccccc3OC)coc12 (stereo not drawn)	35	n	n	n	n	n	51	71
CCCCCCCCN1C(=O)[C@@H](CC(=O)NCCC(C)C)C[C@@]2(C(=O)OC)C1=C[C@H](COCc1ccccc1)O[C@@H]2C	n	n	x	n	x	x	x	x
CCN1CCN(c2nc(-c3ccccc3)c3ccccc3n2)CC1	28	n	n	n	n	n	n	n
COc1ccc(C2Nc3ccccc3C(=O)N2Cc2ccccc2)cc1COc1ccccn1 (stereo not drawn)	n	n	n	n	n	n	x	x
